In brackets after ≈: the same amount, converted by molar mass.
How the values were obtained:
[1] = target: T1, Oxysterols receptor LXR-alpha (Homo sapiens, UniProt Q13133); test: (§1) Agonist activity at LXRalpha (unknown origin) expressed in human HepG2 cells co-expressing ABCA1 promoter measured after 48 hrs by cell-based transactivation assay
T1 sequence (Q13133 whole entry): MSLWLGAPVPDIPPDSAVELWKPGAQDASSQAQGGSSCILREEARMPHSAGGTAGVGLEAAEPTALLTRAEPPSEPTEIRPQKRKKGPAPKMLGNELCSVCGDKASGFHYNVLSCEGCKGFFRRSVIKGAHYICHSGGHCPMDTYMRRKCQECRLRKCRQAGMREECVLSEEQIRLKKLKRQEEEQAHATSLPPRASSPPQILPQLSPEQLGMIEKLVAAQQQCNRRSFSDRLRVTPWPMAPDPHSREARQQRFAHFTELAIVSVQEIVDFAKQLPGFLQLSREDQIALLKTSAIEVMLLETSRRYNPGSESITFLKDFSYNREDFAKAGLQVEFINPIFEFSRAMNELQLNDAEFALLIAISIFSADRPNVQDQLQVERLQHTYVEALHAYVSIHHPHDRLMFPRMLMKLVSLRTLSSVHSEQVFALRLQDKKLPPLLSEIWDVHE

[2] = target: T2, Oxysterols receptor LXR-alpha (Homo sapiens) (UniProt Q13133); test: as §1
T2 sequence (whole entry): T1 sequence (Q13133 whole entry)

[3] = target: T3, Oxysterols receptor LXR-beta (Homo sapiens, UniProt P55055); test: (§2) Agonist activity at LXRbeta (unknown origin) expressed in human H4 cells co-expressing ABCA1 promoter measured after 48 hrs by cell-based transactivation assay
T3 sequence (P55055 whole entry): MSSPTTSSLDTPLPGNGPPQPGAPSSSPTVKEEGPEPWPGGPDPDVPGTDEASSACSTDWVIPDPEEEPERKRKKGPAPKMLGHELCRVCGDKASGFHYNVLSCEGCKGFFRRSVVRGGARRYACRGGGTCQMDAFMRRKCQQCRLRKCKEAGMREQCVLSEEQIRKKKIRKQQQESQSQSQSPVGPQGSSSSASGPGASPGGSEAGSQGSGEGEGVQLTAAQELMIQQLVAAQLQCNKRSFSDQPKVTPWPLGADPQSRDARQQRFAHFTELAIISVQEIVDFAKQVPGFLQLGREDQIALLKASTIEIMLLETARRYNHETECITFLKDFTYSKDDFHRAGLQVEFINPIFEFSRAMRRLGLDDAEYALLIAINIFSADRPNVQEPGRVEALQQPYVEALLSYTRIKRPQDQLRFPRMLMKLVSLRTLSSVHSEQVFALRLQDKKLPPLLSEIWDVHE

[4] = target: T4, Oxysterols receptor LXR-beta (Homo sapiens) (UniProt P55055); test: as §2
T4 sequence (whole entry): T3 sequence (P55055 whole entry)

[5] = Solubility of the compound at pH 2; format: physicochemical; settings: buffer
[6] = target: T1, Oxysterols receptor LXR-alpha; test: Agonist activity at GST-tagged LXRalpha-LBD (unknown origin) by LanthaScreen TR-FRET liver X receptor coactivator assay
Method in brief: (§3)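 Cofactor recruitment assay using the ligand binding domains of LXRβ or LXRα. The read-out was EC50 and Emax, with Emax relative to a full agonist control.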

[7] = target: T4, Oxysterols receptor LXR-beta (Homo sapiens); test: Agonist activity at GST-tagged LXRbeta-LBD (unknown origin) by LanthaScreen TR-FRET liver X receptor coactivator assay relative to T1317; method in brief: as §3
[8] = target: T3, Oxysterols receptor LXR-beta; test: Agonist activity at GST-tagged LXRbeta-LBD (unknown origin) by LanthaScreen TR-FRET liver X receptor coactivator assay; method in brief: as §3
[9] = target: T2, Oxysterols receptor LXR-alpha (Homo sapiens); test: Agonist activity at GST-tagged LXRalpha-LBD (unknown origin) by LanthaScreen TR-FRET liver X receptor coactivator assay T1317; method in brief: as §3

Row | Structure (SMILES) | EC50 [1] | Emax [2] | EC50 [3] | Emax [4] | solubility [5] | EC50 [6] | Emax [7] | EC50 [8] | Emax [9]
1 | CC(C)[C@](O)(C(=O)N1CCC(C2CCN(c3ccc(C(=O)N(C)C)c(Cl)c3)CC2)CC1)C(F)(F)F | 2 µM | 31% | 0.84 µM | 117% |  |  |  |  | 
2 | CN(C)C(=O)c1ccc(-c2cnc(N3CCN(C(=O)[C@](O)(c4ccccc4)C(F)(F)F)CC3)c(C#N)c2)cc1Cl | 0.045 µM | 66% | 0.007 µM | 64% | 3 µM (≈ 1.72 µg/mL) | 0.041 µM | 67% | 0.008 µM | 62%

Reference: ChEMBL document CHEMBL3808288, “Identification and in Vivo Evaluation of Liver X Receptor β-Selective Agonists for the Potential Treatment of Alzheimer's Disease” (J Med Chem, 2016)
